According to ChEMBL document CHEMBL1127457, “Nonpeptide renin inhibitors with good intraduodenal bioavailability and efficacy in dog” (J Med Chem, 1994):

How the values were obtained:
[1] = Average area under curve for compound at 1 mg/kg dose intravenous administration to Ferret; details: in vivo
[2] = Average area under curve for the compound at 10 mg/kg dose after intraduodenal administration to rat; details: in vivo
[3] = Average area under curve for the compound at 1 mg/kg dose after intravenous administration to rat; details: in vivo
[4] = Average area under curve at 10 mg/kg dose after intraduodenal administration to Ferret; details: in vivo
[5] = Average area under curve at 10 mg/kg intraduodenal administration to salt depleted dog; details: in vivo
[6] = Average area under curve at 1 mg/kg intravenous administration to salt depleted dog; details: in vivo
[7] = Oral bioavailability in dog (salt depleted); details: in vivo
Canis familiaris [8] = test: Mean arterial pressure response following 10 mg/kg intraduodenal administration to salt depleted dog; details: in vivo, other
Canis familiaris [9] = test: Mean arterial pressure response following 1 mg/kg intravenous administration to salt depleted dog; details: in vivo
[10] = Oral bioavailability in ferret; details: in vivo
[11] = Oral bioavailability in rat; details: in vivo; for bioavailability: intraduodenal, 10 mg/kg
[12] = Average peak plasma concentration of compound after 10 mg/kg intraduodenal administration to Ferret
[13] = Average peak plasma concentration of compound after 10 mg/kg intraduodenal administration to rat
[14] = Average peak plasma concentration of compound after 1 mg/kg intravenous administration in salt depleted dog
[15] = Average peak plasma concentration of compound after 1 mg/kg intravenous administration to Ferret
[16] = Average peak plasma concentration of compound after 1 mg/kg intravenous administration to rat
[17] = Partition coefficient (logD6.5); details: octanol/water, pH 6.5
[18] = Partition coefficient (logD7.4); details: octanol/water, pH 7.4
[19] = Average peak plasma concentration of compound at 10 mg/kg intraduodenal administration in salt depleted dog
Renin [20] = target: T1, Renin (Rattus norvegicus, UniProt P08424); test: (§1) Tested in vitro for its ability to inhibit the rat plasma renin; format: cell-free
T1 sequence (P08424 whole entry): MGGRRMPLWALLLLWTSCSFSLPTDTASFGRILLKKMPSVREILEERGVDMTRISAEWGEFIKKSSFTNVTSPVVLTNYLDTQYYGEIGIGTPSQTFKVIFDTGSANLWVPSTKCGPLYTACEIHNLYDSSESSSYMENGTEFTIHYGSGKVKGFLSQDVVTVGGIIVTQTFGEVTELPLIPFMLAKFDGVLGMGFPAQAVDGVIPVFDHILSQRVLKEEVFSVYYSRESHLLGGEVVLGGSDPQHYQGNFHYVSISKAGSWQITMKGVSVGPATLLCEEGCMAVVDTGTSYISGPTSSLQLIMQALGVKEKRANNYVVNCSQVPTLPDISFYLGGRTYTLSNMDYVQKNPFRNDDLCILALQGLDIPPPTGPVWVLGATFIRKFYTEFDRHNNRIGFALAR
Outline: (§2)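 IC50 against renin in plasma from the named species (dog, ferret, human, rat); single determination in most cases.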

Renin [21] = target: T2, Renin (Homo sapiens, UniProt P00797); test: Tested in vitro for its ability to inhibit the human plasma renin; format: cell-free; outline: as §2
T2 sequence (P00797 whole entry): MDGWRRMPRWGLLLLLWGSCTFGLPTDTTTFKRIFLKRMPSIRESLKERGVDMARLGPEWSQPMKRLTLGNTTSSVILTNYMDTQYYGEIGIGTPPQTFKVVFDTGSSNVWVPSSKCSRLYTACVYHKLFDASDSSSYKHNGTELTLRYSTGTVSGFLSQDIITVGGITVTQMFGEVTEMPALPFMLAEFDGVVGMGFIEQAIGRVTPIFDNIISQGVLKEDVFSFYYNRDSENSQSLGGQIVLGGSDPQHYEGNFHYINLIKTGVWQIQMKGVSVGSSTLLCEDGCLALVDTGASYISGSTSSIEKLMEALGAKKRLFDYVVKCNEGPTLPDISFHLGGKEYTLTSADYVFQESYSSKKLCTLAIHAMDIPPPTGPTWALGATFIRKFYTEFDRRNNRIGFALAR

Homo sapiens = species: Homo sapiens; details: Liver, Microsome
Renin (Canis familiaris) [22] = test: Tested in vitro for its ability to inhibit the dog plasma renin
[23] = target: Renin (Mustela putorius furo); test: Tested in vitro for its ability to inhibit the ferret plasma renin
Renin [24] = target: T1, Renin; test: as §1; format: functional, cell-free; outline: as §2
Renin (Canis familiaris) [25] = test: Tested in vitro for its ability to inhibit the dog plasma renin; remark: listed apart in the source
[26] = target: Renin (Mustela putorius furo); test: Tested in vitro for its ability to inhibit the ferret plasma renin; remark: listed apart in the source
[27] = C(compound) was tested for percent […] bioavailability in rat; format: ADME, organism-based; details: in vivo, po
Outline: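 Intraduodenal rather than oral dosing: 10 mg/kg id, plus a 1 mg/kg iv bolus. Plasma drug levels were measured by renin-inhibition bioassay, which counts active metabolites as parent. Level–time data were fitted to a biexponential decay model to give AUC. Bioavailability is the dose-corrected AUCid/AUCiv for each experiment, given as mean ± SD of the mean; n=3 unless noted.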

Renin (Canis familiaris) [28] = test: Tested in vitro for its ability to inhibit the dog plasma renin; remark: listed apart in the source
[29] = target: Renin (Mustela putorius furo); test: Tested in vitro for its ability to inhibit the ferret plasma renin; remark: listed apart in the source

SMILES | AUC [1] [ng·h/mL] | AUC [2] [ng·h/mL] | AUC [3] [ng·h/mL] | AUC [4] [ng·h/mL] | bioavailability [10] [%] | bioavailability [11] [%] | Cmax ([12]; plasma) [ng/mL] | Cmax ([13]; plasma) [ng/mL] | Cmax ([15]; plasma) [ng/mL] | Cmax ([16]; plasma) [ng/mL] | logD [17] | logD [18] | IC50 (Renin [20]) [nM] | IC50 (Renin [21]) [nM] | Rate (nM min-1 (nM of cytochrome P450)-1) (Homo sapiens) | IC50 (Renin (Canis familiaris) [25]) [nM] | IC50 [26] [nM] | also measured
CCCC[C@H](N[C@@H](Cc1ccccc1)C(=O)N1CCC(OCOC)CC1)C(=O)N[C@@H](CC1CCCCC1)[C@@H](O)C[C@H](C(=O)NCC(C)(C)N1CCOCC1)C(C)C | 2630 | 763 | 215 | 16600 | 63 | 35 | 11500 | 600 | 2980 | 340 | > 5 | > 5 | 2100 | 9.1 | 4.32 |  |  | AUC [5]: 6970 ng·h/mL; AUC [6]: 1840 ng·h/mL; bioavailability [7]: 37%; Arterial pressure (Canis familiaris [8]): 8525 % mmHg min; Arterial pressure (Canis familiaris [9]): 7589 % mmHg min; Cmax ([14]; plasma): 7560 ng/mL; Cmax ([19]; plasma): 1600 ng/mL; IC50 (Renin (Canis familiaris) [22]): 14 nM; IC50 [23]: 120 nM
CCCC[C@H](N[C@@H](Cc1ccccc1)C(=O)N1CCC(OCOC)CC1)C(=O)N[C@@H](CC1CCCCC1)[C@@H](O)C[C@H](C(=O)NCCCN1CCOCC1)C(C)C | 902 | 235 | 66.7 | 6800 | 75 | 36.3 |  |  |  |  | 3.9 |  |  |  | 4.14 |  |  | AUC [5]: 4000 ng·h/mL; AUC [6]: 693 ng·h/mL; bioavailability [7]: 57%; Arterial pressure (Canis familiaris [8]): 10803 % mmHg min; Arterial pressure (Canis familiaris [9]): 8356 % mmHg min; Cmax ([12]; in vivo): 4620 ng/mL; Cmax ([13]; in vivo): 190 ng/mL; Cmax ([14]; in vivo): 4700 ng/mL; Cmax ([15]; in vivo): 1550 ng/mL; Cmax ([19]; in vivo): 1260 ng/mL
CCCC[C@H](O[C@@H](Cc1ccccc1)C(=O)N1CCC(OCOC)CC1)C(=O)N[C@@H](CC1CCCCC1)[C@@H](O)C[C@H](C(=O)NCCCN1CCOCC1)C(C)C |  |  |  |  |  |  |  |  |  |  | 3.3 |  |  |  | 4.26 |  |  | 
CCCC[C@H](N[C@@H](Cc1ccccc1)C(=O)N1CCC(OCOC)CC1)C(=O)N[C@@H](CC1CCCCC1)[C@@H](O)C[C@H](C(=O)NCc1ccccn1)C(C)C | 3030 | 6870 | 3130 | 14100 | 46 | 21 | 9120 | 4570 | 10000 | 6250 | > 5 | > 5 |  | 12 | 3.52 | 75 | 1000 | IC50 (Renin [24]): > 10000 nM
CCCC[C@H](N[C@@H](Cc1ccccc1)C(=O)N1CCC(OCOC)CC1)C(=O)N[C@@H](CC1CCCCC1)[C@@H](O)C[C@H](C(=O)NCc1cccnc1)C(C)C | 827 | 3670 | 228 | > 8170 | > 98 |  |  |  |  |  | > 5 | > 5 |  |  | 2.27 |  |  | F ([11]; po): 160%; Cmax ([12]; in vivo): > 4920 ng/mL; Cmax ([13]; in vivo): 2320 ng/mL; Cmax ([15]; in vivo): 3480 ng/mL; Cmax ([16]; in vivo): 560 ng/mL
CCCC[C@H](N[C@@H](Cc1ccccc1)C(=O)N1CCC(OCOC)CC1)C(=O)N[C@@H](CC1CCCCC1)[C@@H](O)C[C@H](C(=O)NCCCn1ccnc1)C(C)C |  |  |  |  |  |  |  |  |  |  |  |  | 7300 |  |  | 24 | 330 | 
CCCC[C@H](N[C@@H](Cc1ccccc1)C(=O)N1CCC(OCOC)CC1)C(=O)N[C@@H](CC1CCCCC1)[C@@H](O)C[C@H](C(=O)NCCN1CCOCC1)C(C)C | 1870 | 1220 | 242 | 9750 | 51 |  | 6500 | 910 | 2840 | 680 | > 5 | > 5 | 3800 | 3.9 | 3.71 | 14 | 170 | AUC [5]: 6530 ng·h/mL; AUC [6]: 1260 ng·h/mL; bioavailability [27]: 50%; bioavailability [7]: 52%; Arterial pressure (Canis familiaris [8]): 6449 % mmHg min; Arterial pressure (Canis familiaris [9]): 2849 % mmHg min; Cmax ([14]; plasma): 7000 ng/mL; Cmax ([19]; plasma): 1830 ng/mL
CCCC[C@H](N[C@@H](Cc1ccccc1)C(=O)N1CCC(OCOC)CC1)C(=O)N[C@@H](CC1CCCCC1)[C@@H](O)C[C@H](C(=O)NCCN1CCCC1)C(C)C | 2750 | > 850 | 340 | 8220 | 29 | > 25 | 5500 | > 480 | 3900 | 1310 | > 5 | > 5 |  | 13 |  |  |  | 
CCCC[C@H](N[C@@H](Cc1ccccc1)C(=O)N1CCC(OCOC)CC1)C(=O)N[C@@H](CC1CCCCC1)[C@@H](O)C[C@H](C(=O)NCCNc1noc(N)n1)C(C)C | 71.3 |  |  | 54.8 | 7 |  | 110 |  | 320 |  | 4.07 | 4.11 |  | 3.8 |  |  |  | 
CCCC[C@H](N[C@@H](Cc1ccccc1)C(=O)N1CCC(OCOC)CC1)C(=O)N[C@@H](CC1CCCCC1)[C@@H](O)C[C@H](C(=O)NCCN1CCCCC1)C(C)C | 1680 | 570 | 352 | 5680 | 33 | 15 | 3730 | 360 | 3600 | 1000 | > 5 | > 5 |  | 14 | 4.52 |  |  | 
CCCC[C@H](N[C@@H](Cc1ccccc1)C(=O)N1CCC(OCOC)CC1)C(=O)N[C@@H](CC1CCCCC1)[C@@H](O)C[C@H](C(=O)NCCc1ccccn1)C(C)C |  |  |  |  |  |  |  |  |  |  |  |  | 7000 | 9.4 |  | 33 | 510 | 
CCCC[C@H](N[C@@H](Cc1ccccc1)C(=O)N1CCC(OCOC)CC1)C(=O)N[C@@H](CC1CCCCC1)[C@@H](O)C[C@H](C(=O)NCCC1CCCCC1)C(C)C |  | 37 | 82 |  |  | 4 |  | 30 |  | 140 | > 5 | > 5 |  | 40 |  |  |  | 
CCCC[C@H](N[C@@H](Cc1ccccc1)C(=O)N1CCC(OCOC)CC1)C(=O)N[C@@H](CC1CCCCC1)[C@@H](O)C[C@H](C(=O)NCCC[N+]1([O-])CCOCC1)C(C)C | 668 | 140 | 212 | 1350 | 20 | 6 | 1180 | 140 | 1830 | 1130 | 3.6 | 3.6 |  | 4.3 |  |  |  | AUC [5]: 1430 ng·h/mL; AUC [6]: > 732 ng·h/mL; bioavailability [7]: < 19%; Arterial pressure (Canis familiaris [8]): 6881 % mmHg min; Arterial pressure (Canis familiaris [9]): 3707 % mmHg min; Cmax ([14]; plasma): > 5530 ng/mL; Cmax ([19]; plasma): 420 ng/mL; IC50 (Renin [24]): 6400 nM; IC50 (Renin (Canis familiaris) [28]): 19 nM; IC50 [29]: 420 nM
CCCC[C@H](N[C@@H](Cc1ccccc1)C(=O)N1CCC(OCOC)CC1)C(=O)N[C@@H](CC1CCCCC1)[C@@H](O)C[C@H](C(=O)NCc1ccncc1)C(C)C |  | 760 | 653 |  |  | 11 |  | 460 |  | 2480 | > 5 | > 5 | 10000 | 7.8 | 0.78 | 59 | 940 | 
